Measurements: ChEMBL document CHEMBL4371052, “Diarylcarbonates are a new class of deubiquitinating enzyme inhibitor” (Bioorg Med Chem Lett, 2019)
Active and inactive are the calls of the source. The rule behind the calls is not given here.

Key:
[1] = target: Ubiquitin carboxyl-terminal hydrolase 9X (Homo sapiens) (UniProt Q93008); assay: Inhibition of USP9x in human K562 cells assessed as decrease in Bcr-Abl expression at 50 uM measured after 2 hrs by Western blot analysis; assay type: cell-based
Chain of Ubiquitin carboxyl-terminal hydrolase 9X (Homo sapiens) (Q93008 whole entry, the tested form may be a part): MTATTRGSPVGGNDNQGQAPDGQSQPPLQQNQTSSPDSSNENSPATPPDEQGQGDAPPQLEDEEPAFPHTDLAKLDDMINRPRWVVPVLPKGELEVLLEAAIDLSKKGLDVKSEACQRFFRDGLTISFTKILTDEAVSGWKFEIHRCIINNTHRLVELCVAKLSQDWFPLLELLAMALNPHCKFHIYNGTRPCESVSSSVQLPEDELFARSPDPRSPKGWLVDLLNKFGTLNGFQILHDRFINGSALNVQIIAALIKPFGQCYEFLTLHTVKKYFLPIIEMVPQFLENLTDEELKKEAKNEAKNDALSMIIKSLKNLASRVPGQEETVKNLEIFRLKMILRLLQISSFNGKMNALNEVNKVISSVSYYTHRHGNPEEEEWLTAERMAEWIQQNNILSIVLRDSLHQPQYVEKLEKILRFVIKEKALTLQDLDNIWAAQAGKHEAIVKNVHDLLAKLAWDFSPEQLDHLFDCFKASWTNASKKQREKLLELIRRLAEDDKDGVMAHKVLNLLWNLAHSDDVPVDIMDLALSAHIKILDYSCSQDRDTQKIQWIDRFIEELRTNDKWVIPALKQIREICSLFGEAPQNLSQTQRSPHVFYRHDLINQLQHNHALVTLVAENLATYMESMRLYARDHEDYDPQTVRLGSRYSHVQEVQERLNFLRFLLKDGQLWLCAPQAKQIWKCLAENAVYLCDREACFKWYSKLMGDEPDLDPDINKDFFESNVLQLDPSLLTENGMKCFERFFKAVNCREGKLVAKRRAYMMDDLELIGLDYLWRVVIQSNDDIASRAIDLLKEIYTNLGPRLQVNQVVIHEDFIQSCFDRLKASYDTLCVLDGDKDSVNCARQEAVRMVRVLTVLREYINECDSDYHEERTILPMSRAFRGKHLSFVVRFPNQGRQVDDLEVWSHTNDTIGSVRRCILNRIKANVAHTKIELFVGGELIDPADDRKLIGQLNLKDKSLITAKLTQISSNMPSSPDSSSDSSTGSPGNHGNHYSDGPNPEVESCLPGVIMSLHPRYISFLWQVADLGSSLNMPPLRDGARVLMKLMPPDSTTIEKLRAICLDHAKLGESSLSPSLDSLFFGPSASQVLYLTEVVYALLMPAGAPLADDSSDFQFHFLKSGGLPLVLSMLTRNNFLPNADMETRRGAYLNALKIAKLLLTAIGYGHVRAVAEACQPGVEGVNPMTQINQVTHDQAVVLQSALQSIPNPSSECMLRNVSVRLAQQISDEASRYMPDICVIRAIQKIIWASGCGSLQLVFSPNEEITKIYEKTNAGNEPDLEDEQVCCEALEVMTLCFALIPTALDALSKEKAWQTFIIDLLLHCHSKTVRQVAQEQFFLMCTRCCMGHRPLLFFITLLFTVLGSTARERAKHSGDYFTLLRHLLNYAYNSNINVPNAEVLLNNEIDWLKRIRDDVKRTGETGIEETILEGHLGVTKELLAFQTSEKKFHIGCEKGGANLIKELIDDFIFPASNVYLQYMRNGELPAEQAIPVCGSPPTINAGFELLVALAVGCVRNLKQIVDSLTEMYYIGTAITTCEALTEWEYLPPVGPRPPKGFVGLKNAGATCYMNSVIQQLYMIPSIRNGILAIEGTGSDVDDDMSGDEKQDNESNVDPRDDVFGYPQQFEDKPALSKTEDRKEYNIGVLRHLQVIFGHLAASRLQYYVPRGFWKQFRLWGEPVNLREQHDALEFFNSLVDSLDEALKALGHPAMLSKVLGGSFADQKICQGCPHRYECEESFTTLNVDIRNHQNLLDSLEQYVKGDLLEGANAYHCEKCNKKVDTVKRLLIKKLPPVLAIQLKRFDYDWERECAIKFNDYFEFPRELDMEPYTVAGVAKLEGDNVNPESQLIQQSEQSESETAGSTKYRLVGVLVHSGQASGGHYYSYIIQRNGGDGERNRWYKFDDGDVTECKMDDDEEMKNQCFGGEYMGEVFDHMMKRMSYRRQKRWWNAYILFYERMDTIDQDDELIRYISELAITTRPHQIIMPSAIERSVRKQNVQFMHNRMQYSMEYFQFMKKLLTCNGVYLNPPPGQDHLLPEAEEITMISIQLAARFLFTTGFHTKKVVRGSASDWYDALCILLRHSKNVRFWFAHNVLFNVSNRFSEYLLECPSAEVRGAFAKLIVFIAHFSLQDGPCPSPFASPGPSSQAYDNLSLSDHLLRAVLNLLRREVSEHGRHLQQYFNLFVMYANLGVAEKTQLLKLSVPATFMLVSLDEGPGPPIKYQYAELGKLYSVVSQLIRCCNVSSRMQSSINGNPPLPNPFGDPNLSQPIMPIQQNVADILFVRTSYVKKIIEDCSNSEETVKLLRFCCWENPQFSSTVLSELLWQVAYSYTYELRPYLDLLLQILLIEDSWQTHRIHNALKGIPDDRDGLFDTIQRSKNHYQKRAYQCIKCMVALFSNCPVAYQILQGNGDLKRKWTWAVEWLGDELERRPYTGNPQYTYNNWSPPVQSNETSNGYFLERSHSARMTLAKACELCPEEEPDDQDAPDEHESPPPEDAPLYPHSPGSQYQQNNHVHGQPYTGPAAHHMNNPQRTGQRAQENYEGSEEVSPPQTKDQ
Summary of the method: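 K562 cells treated with 50 μM compound for 2 h. Lysates were sonicated in SDS, and Bcr-Abl was immunoblotted with anti-Abl antibody.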

MCF7 = assay: Cytotoxicity against human MCF7 cells assessed as decrease in cell viability treated every 24 hrs measured after 72 hrs by alamar blue assay; assay type: functional, cell-based
Summary of the method: (§1)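 MCF7 or B16/F10 cells dosed with compound every 24 h. Viable cells were quantified with Alamar Blue after 72 h.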

[2] = target: T1, Ubiquitin carboxyl-terminal hydrolase 19 (Homo sapiens) (UniProt O94966); assay: Inhibition of USP19 in HEK293T cell lysates assessed as enzyme recovery at 250 uM using HA-tagged vinyl-sulfone as substrate […] followed by 10-fold dilution and subsequent substrate addition measured up to 2 hrs by Western blot analysis; assay type: subcellular; details: Lysate
T1 sequence (whole entry): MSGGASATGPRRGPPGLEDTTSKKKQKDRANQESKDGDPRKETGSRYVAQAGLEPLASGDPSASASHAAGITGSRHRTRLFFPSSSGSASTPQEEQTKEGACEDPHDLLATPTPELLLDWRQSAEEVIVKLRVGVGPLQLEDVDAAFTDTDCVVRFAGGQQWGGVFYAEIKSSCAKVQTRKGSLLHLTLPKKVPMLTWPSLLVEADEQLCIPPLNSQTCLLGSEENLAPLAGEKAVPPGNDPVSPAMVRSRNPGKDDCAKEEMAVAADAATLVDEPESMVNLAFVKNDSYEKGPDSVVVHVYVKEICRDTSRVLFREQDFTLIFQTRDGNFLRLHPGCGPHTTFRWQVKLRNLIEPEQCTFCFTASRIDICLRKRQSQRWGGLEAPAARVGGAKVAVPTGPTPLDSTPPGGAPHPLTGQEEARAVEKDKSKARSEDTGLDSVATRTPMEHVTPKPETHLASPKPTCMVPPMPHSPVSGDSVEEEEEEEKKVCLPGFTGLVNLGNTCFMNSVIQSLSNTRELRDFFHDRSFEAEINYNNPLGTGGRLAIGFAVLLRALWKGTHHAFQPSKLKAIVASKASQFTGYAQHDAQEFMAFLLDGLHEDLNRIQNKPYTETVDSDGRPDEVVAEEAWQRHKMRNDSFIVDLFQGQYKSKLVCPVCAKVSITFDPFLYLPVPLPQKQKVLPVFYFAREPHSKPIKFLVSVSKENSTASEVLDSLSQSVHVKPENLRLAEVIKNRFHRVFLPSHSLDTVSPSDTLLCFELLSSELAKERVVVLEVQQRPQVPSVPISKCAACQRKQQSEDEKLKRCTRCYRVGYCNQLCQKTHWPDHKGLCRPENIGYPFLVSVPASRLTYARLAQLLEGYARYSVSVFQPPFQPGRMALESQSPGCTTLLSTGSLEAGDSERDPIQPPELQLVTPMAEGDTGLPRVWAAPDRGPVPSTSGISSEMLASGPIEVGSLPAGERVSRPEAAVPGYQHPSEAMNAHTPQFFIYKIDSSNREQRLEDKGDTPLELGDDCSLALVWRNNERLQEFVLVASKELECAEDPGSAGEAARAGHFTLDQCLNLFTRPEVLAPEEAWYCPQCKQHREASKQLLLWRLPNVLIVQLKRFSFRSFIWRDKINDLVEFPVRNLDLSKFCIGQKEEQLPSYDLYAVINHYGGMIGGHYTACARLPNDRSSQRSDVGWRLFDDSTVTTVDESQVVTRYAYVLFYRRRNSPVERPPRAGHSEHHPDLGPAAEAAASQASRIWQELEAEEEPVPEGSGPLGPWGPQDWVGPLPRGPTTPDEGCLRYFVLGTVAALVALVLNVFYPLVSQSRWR

[3] = target: T2, Ubiquitin carboxyl-terminal hydrolase isozyme L3 (Homo sapiens) (UniProt P15374); assay: Inhibition of UCHL3 in HEK293T cell lysates assessed as enzyme recovery at 250 uM using HA-tagged vinyl-sulfone as substrate […] followed by 10-fold dilution and subsequent substrate addition measured within 15 mins by Western blot analysis; assay type: subcellular; details: Lysate
T2 sequence (whole entry): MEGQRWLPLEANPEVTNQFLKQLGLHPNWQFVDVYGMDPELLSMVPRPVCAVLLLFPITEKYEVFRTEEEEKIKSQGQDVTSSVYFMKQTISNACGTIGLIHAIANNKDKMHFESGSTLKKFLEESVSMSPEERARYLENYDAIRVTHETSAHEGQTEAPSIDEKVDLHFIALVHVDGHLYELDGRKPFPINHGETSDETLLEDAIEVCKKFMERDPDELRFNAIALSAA

[4] = target: Ubiquitin carboxyl-terminal hydrolase 28 (Homo sapiens) (UniProt Q96RU2); assay: Inhibition of USP28 in HEK293T cell lysates at 25 uM using HA-tagged vinyl-sulfone as substrate preincubated for 19 to 60 mins followed by substrate addition and measured after 19 to 25 mins by Western blot analysis; assay type: subcellular; details: Lysate
[5] = target: Ubiquitin carboxyl-terminal hydrolase 9X (Homo sapiens) (UniProt Q93008); assay: Inhibition of recombinant His6-tagged USP9x catalytic domain (unknown origin) using Ub-AMC as substrate by fluorescence assay; details: TDE = time-dependent effect
[6] = target: Ubiquitin carboxyl-terminal hydrolase 9X (Homo sapiens) (UniProt Q93008); assay: Inhibition of USP9x in HEK293T cell lysates at 25 uM using HA-tagged vinyl-sulfone as substrate measured after 2 to 30 mins by Western blot analysis; assay type: subcellular; details: Lysate
Summary of the method: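 HEK 293T lysate (1.5 mg/ml) given compound (25 μM) or DMSO at the same time as HA-Ub-VS (1.5 μM). Aliquots withdrawn over time were run on SDS-PAGE and immunoblotted for HA.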

B16-F10 = assay: Cytotoxicity against mouse B16F10 cells assessed as decrease in cell viability treated every 24 hrs measured after 72 hrs by alamar blue assay; assay type: functional, cell-based; summary of the method: as §1
[7] = target: Ubiquitin carboxyl-terminal hydrolase 7 (Homo sapiens) (UniProt Q93009); assay: Inhibition of USP7 in HEK293T cell lysates assessed as ratio of HA-Ub-VS modified USP7 to total USP7 at 100 uM using HA-Ub vinyl-sulfone as substrate preincubated for 19 to 60 mins followed by substrate addition and measured after 19 to 25 mins by Western blot analysis (reference value: 0.5); assay type: subcellular; details: Lysate
Chain of Ubiquitin carboxyl-terminal hydrolase 7 (Homo sapiens) (Q93009 whole entry, looked up): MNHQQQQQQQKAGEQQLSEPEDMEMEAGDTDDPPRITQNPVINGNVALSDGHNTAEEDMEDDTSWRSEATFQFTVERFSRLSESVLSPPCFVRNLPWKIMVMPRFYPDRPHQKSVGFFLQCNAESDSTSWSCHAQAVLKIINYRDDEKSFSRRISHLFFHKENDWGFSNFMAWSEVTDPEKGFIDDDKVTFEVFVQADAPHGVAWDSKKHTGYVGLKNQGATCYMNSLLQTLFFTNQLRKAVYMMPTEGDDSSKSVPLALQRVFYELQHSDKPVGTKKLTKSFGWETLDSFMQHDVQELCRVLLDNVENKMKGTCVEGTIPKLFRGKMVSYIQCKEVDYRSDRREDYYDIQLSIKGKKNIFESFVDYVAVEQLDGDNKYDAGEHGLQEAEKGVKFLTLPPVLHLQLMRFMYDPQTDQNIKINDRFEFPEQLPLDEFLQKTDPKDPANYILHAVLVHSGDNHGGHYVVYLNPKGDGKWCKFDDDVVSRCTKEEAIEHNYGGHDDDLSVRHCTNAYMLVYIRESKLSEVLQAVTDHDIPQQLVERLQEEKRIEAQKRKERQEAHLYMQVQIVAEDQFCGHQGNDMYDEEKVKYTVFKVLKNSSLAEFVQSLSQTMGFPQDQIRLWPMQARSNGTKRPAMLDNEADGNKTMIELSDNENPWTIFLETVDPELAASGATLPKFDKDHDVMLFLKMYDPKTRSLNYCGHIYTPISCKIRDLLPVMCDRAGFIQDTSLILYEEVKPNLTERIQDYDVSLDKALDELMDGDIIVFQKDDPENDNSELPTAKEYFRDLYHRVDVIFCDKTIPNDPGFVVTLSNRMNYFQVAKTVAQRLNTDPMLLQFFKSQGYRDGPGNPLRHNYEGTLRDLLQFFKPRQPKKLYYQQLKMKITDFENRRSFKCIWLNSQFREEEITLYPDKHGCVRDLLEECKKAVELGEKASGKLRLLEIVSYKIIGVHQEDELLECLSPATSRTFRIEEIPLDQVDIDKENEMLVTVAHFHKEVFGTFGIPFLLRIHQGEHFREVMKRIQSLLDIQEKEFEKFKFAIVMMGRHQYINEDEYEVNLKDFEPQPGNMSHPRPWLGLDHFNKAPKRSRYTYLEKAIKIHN
Summary of the method: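 HEK 293T lysate incubated with compound, then treated with HA-Ub-VS. Samples were run on SDS-PAGE and blotted with anti-USP7, and the probe-modified USP7 band was distinguished from unmodified USP7.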

Ficin (Ficus carica) = assay: Inhibition of fig ficin at 100 uM using Z-Arg-AMC as substrate preincubated for 30 mins followed by substrate addition by fluorescence assay
[8] = target: Ubiquitin carboxyl-terminal hydrolase 17-like protein 24 (Homo sapiens) (UniProt Q0WX57); assay: Inhibition of USP17 in HEK293T cell lysates at 25 uM using HA-tagged vinyl-sulfone as substrate preincubated for 19 to 60 mins followed by substrate addition and measured after 19 to 25 mins by Western blot analysis; assay type: subcellular; details: Lysate
Chain of Ubiquitin carboxyl-terminal hydrolase 17-like protein 24 (Homo sapiens) (Q0WX57 whole entry): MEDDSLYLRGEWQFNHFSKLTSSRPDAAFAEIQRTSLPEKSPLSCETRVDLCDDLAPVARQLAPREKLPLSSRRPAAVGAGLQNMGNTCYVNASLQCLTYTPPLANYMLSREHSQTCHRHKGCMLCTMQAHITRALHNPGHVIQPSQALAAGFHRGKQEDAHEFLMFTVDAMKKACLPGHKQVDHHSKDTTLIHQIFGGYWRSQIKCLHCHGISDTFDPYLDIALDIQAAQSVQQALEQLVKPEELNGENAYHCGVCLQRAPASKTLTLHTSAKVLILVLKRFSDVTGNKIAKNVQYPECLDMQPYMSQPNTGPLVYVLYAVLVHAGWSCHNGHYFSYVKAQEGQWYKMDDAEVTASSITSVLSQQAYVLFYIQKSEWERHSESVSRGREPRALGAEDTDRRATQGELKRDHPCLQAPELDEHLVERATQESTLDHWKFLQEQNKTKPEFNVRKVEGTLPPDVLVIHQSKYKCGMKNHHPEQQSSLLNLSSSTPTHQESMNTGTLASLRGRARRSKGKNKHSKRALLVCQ

[9] = target: Ubiquitin carboxyl-terminal hydrolase isozyme L1 (Homo sapiens) (UniProt P09936); assay: Inhibition of UCHL1 in HEK293T cell lysates at 25 uM using HA-tagged vinyl-sulfone as substrate preincubated for 19 to 60 mins followed by substrate addition and measured after 19 to 25 mins by Western blot analysis; assay type: subcellular; details: Lysate
Chain of Ubiquitin carboxyl-terminal hydrolase isozyme L1 (Homo sapiens) (P09936 whole entry, looked up): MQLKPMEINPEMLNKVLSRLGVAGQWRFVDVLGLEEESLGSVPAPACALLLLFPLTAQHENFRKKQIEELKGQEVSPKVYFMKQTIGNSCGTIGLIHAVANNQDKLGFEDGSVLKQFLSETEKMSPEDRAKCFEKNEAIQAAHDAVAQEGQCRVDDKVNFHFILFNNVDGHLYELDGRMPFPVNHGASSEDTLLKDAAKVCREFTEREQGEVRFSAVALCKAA

inhibition [1]: Active
inhibition [2]: inactive
inhibition [3]: Active
inhibition [4]: Active
inhibition [5]: Tde
inhibition [6]: inactive
Ratio [7]: 0.3
inhibition (Ficin (Ficus carica)): inactive
inhibition [8]: Active
inhibition [9]: inactive
SMILES: NCc1ccc(OC(=O)Oc2ccc3ccccc3c2)cc1
Activity (MCF7): Active
Activity (B16-F10): Active
